# Screens deposited in PubChem BioAssay by The Scripps Research Institute Molecular Screening Center.
# PERK inhibitor: human PERK inhibition, primary cell-based screen; inhibition, % at 5.6 µM; CHO PERK-DD fusion, SEAP luminescence translation reporter; hit rate 0.17% among 220,000;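 active means inhibition above the mean inhibition of all tested compounds plus 3 SD, set separately per screening campaign, cut at about 2.9% in these data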;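 further: PERK kinase domain activated by AP20187 dimerizer at 100 nM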
# STAT3 blocker: inhibitors of IL-6 induced STAT3 signaling. hit rate 0.89% among 190,000. U3A cells, IL-6 STAT3-luciferase reporter, luminescence; host cell line lacks STAT1. AID 862. inhibition, % at 5.5 µM;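 active means inhibition above the mean inhibition across all screened compounds plus 3 SD, cut at about 44% in these data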
# STAT3 act-1: increases IL-6 driven STAT3 reporter signal; U3A cells, IL-6 STAT3-luciferase reporter, luminescence; 100% = signal with IL-6 EC80 alone; activation (% of control), % at 5.6 µM; hit rate 0.91% among 190,000;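 active means activation above the screen-wide mean of compound activation plus 3 SD, cut at about 130% in these data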
#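 Test system: Human STAT1-deficient U3A cells with stable STAT3-luciferase reporter | Also added: Interleukin-6, 33 ng/mL | Timing: Compound pre-incubation 1 h before IL-6, then 6 h stimulation at 37 °C | Technique: Luciferase reporter luminescence | Read-out: Percent of IL-6-only median luminescence | Benchmarks: IL-6-only wells as 100% reference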
# STAT1 blocker: STAT1 signaling inhibition; NIH 3T3 STAT1-luciferase reporter, IFN-gamma, luminescence; inhibition, % at 5.5 µM; hit rate 0.35% among 200,000; AID 920;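 active means inhibition above a set limit, the mean inhibition across all tested compounds plus 3 SD, cut at about 34% in these data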
# STAT3 act-2: confirmation of STAT3 signaling activators. AID 1267. hit rate 64% among 1,200. U3A STAT3-luciferase reporter, IL-6 potentiation, luminescence; U3A cells lack STAT1; 100 means same as IL-6 alone. shares compounds with STAT3 act-1. potentiation (% of control), % at 5.7 µM;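 active means percent activation of the STAT3 luciferase reporter above a set limit taken from the earlier primary screen, cut at about 130% in these data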
# NFkB act 2: activates NF-kappaB, counter-screen to STAT3 activators; hit rate 11% among 1,200; human cells, NF-kappaB reporter activation; shares compounds with STAT3 act-1; activation (% of control), % at 5.7 µM; in the data active means activation above about 120%;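 further: reporter induced by TNF-alpha stimulation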
# STAT1 act: activates STAT1, counter-screen to STAT3 activators | shares compounds with STAT3 act-1 | NIH 3T3 STAT1-luciferase reporter, IFN-gamma, luminescence | activation (% of control), % at 5.7 µM | hit rate 13% among 1,200 | AID 1318;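 active means activation above the solvent-only control well mean plus 3 SD, set per screening run, cut at about 120% in these data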
# Hits are given with their value; 0 = inactive; - = no result given. Most compounds without a hit are left out; they make up all but 1.8% or so of the library.
SMILES,PERK inhibitor,STAT3 blocker,STAT3 act-1,STAT1 blocker,STAT3 act-2,NFkB act 2,STAT1 act
Cc1c(C#N)c2ccccc2n1CC(=O)O,0,0,159,0,161,0,0
COc1ccc(-c2csc(N3C(=O)CNC3=S)n2)cc1,0,0,0,0,-,-,-
Cn1nc(-c2ccc(Cl)cc2)c2cc(C(=O)NCCN3CCOCC3)sc21,0,0,145,0,152,0,0
NC(=S)N/N=C/c1ccc(-c2ccc(Cl)c(Cl)c2)o1,0,0,191,0,145,0,0
CSc1nc(/C=C2\C=Nc3ccccc32)c(O)n1C,0,0,146,0,155,0,0
COC(=O)c1[nH]c2cc(C)ccc2c1NC(=O)CN1CCCc2ccccc21,0,0,156.3,0,142.8,0,137.0
COc1ccccc1OCCCN1C(=O)C(=O)c2cccc(C)c21,0,0,138,0,0,0,0
O=C(Nc1nc2ccccc2s1)c1ccc2c(c1)S(=O)(=O)c1ccccc1C2=O,0,0,140,0,0,0,0
CCCN(Cc1ccccc1)C(=S)NC(=O)c1ccccc1[N+](=O)[O-],0,0,0,0,-,-,-
COC(=O)CCC(=O)NC(=S)Nc1sc(C)c(C)c1C(N)=O,0,0,139,0,0,137,0
COC(=O)c1sccc1NC(=O)c1ccc(OC)cc1,0,0,0,0,-,-,-
Cc1cc(C)c(NC(=O)CS(=O)CC(=O)NCC2CCCO2)c(C)c1 (stereo not given),0,0,140,0,0,0,0
O=C(c1ccc2c(c1)OCO2)C1CCCN(C2CCN(CCc3ccccc3)CC2)C1 (stereo not given),0,0,0,0,-,-,-
Cc1ccc(-c2[nH]c3ccccc3c2C(C[N+](=O)[O-])c2ccco2)cc1 (stereo not given),0,0,152,0,134,0,0
S=C(Nc1ccc(Cl)cc1)Nc1cccc2cnccc12,0,0,147,0,144,0,0
O=C(Nc1ccccc1OC(=O)c1ccc(Cl)cc1)c1ccc(Cl)cc1,0,0,136,0,141,0,0
Cc1ccc(C)c(N2CCN(C(=O)CCn3c(=S)[nH]c4cc5c(cc4c3=O)OCO5)CC2)c1,0,0,0,0,-,-,-
Fc1ccc(/C=C\c2nccc3c2[nH]c2ccccc23)cc1,0,0,138,0,148,0,0
Cc1cc(Nc2ccccc2)n(C(=O)c2ccc(Cl)cc2)n1,0,0,139.5,0,0,0,133.4
Cn1c(C(=O)Nc2ccccc2)cc2sccc21,0,0,163,0,144,123,134
CCOC(=O)N1CCC(NC(=O)c2cc3c(-c4cccc(OC)c4)nn(C)c3s2)CC1,0,0,0,0,-,-,-
C=CCOc1ccc(C=Nc2ccc(Cl)cc2)c(O)c1,0,0,0,0,-,-,-
O=C(Nc1ccccc1N1CCN(C(=O)c2ccc(Cl)cc2)CC1)c1cc2ccccc2o1,0,0,147,0,0,0,0
Cc1nc2c(n1C1CCCCC1)C(=O)c1ccccc1C2=O,0,0,169.8,0,136.5,0,0
Cc1cc(C)n(-c2nnc3n2N=C(c2c[nH]c4ccccc24)CS3)n1,0,0,158,0,154,0,0
SMILES,PERK inhibitor,STAT3 blocker,STAT3 act-1,STAT1 blocker,STAT3 act-2,NFkB act 2,STAT1 act
NC(CCC(=O)O)C12CC3CC(CC(C3)C1)C2 (stereo not given),0,0,0,0,-,-,-
COc1ccc([N+](=O)[O-])cc1C1NN=C(c2ccccc2O)S1 (stereo not given),0,0,151,0,142,0,0
CC(C)C(=O)Nc1ncc(Cc2cccc(Cl)c2)s1,0,0,0,0,-,-,-
Cn1ccnc1C1CCCCN1Cc1nc(-c2ccc3c(c2)OCO3)no1 (stereo not given),0,0,0,0,-,-,-
Cc1ccc(C(C)C)c(OCC(=O)Nc2ccc(Cl)cn2)c1,0,0,0,0,-,-,-
CC(=O)Oc1cc2c(cc1Cl)C1(CC(c3ccccc3Cl)O2)CC(C)(C)NC(=S)N1 (stereo not given),0,0,0,0,-,-,-
CCCn1c(NC(=O)c2ccccc2)nc2ccccc21,0,0,137,0,0,0,0
NNc1ccc2c(C(F)(F)F)cc(C(F)(F)F)nc2n1,0,0,0,0,-,-,-
COc1cc(NC(=O)c2cc3c(C)nc4ccccc4c3o2)cc(OC)c1OC,0,0,0,0,-,-,-
COc1ccc(C)cc1NC(=O)Nc1ccc(Br)cn1,0,0,144,0,0,0,0
CC1=NN(c2nc(-c3ccc(C)cc3)cs2)C(=O)C1N=Nc1ccc2ccccc2c1 (stereo not given),0,0,150.1,0,141.8,0,0
NCC[C@H](O)C(=O)N[C@@H]1C[C@H](N)[C@@H](O[C@H]2O[C@H](CN)[C@@H](O)[C@H](O)[C@H]2O)[C@H](O)[C@H]1O[C@H]1O[C@H](CO)[C@@H](O)[C@H](N)[C@H]1O,0,0,0,0,-,-,-
O=C(NCCC(=O)N1CCN(c2ncccn2)CC1)c1ccccc1Cl,0,0,0,0,-,-,-
COc1ccc(CNc2ccc3cn[nH]c3c2)c(OC)c1OC,0,0,144.4,0,0,0,0
Nc1c(C(=O)c2ccc(Br)s2)oc2ccccc12,0,0,177,0,158,0,0
O=C(NCCC(=O)N1CCN(c2ncccn2)CC1)c1ccccc1,0,0,139.5,0,0,0,0
Cc1cc(C(=O)CSc2nnc(-c3cccs3)n2Cc2ccccc2)c(C)n1C,0,0,0,0,-,-,-
COCc1ccc(CN2CCc3c([nH]c4ccccc34)C2C(C)(C)C)o1 (stereo not given),0,0,140,0,141,0,0
O=C1C=C(NNC(=O)c2cccnc2)CC(c2ccco2)C1 (stereo not given),0,0,0,0,-,-,-
COc1ccc2nc(N=Nc3c(O)ccc4ccccc34)sc2c1,0,0,136.7,0,0,0,0
CC(C)CN1CN(Cc2ccccc2)CNC1=S,0,0,0,0,-,-,-
CCn1c(C)c(/C=N/Nc2nc3ccccc3s2)c2ccccc21,0,0,136,0,0,0,0
Clc1ccc(-c2c[n+](Cc3ccc(Cl)cc3Cl)c3n2CCCCC3)cc1,0,-,-,-,-,-,-
CCN1C/C(=C/c2cccc([N+](=O)[O-])c2)C(=O)/C(=C/c2cccc([N+](=O)[O-])c2)C1,0,0,0,0,-,-,-
Nc1cc2c(cc1O)CCCC2,0,0,137.4,0,182.8,0,146.9
COc1ccc(C)cc1S(=O)(=O)N(C)CC(=O)NC1CCCCCC1,0,0,136,0,0,0,0
NS(=O)(=O)c1ccc(NC(=S)NCc2ccco2)cc1,0,0,136.2,0,0,0,0
CC(OC(=O)c1nn(C(C)C)c(=O)c2ccccc12)C(=O)Nc1ncc(Cl)cc1Cl (stereo not given),0,0,0,0,-,-,-
COc1ccc(NC(=O)c2sc(SCc3ccccc3)nc2N)cc1,0,0,0,0,-,-,-
c1ccc2c(Nc3ccc4c(c3)OCCO4)c3c(nc2c1)CCCC3,0,0,0,0,-,-,-
